Measurements published in ChEMBL document CHEMBL3112517, “Identification of dihydrostilbenes in Pholidota chinensis as a new scaffold for GABAA receptor modulators” (Bioorg Med Chem, 2014).
The source made the active and inactive calls. The rule behind the calls is not given here.

How the values were obtained:
Type in all cases: cell-based
Rattus norvegicus [1] = species on record: Rattus norvegicus; assay: Allosteric modulation of rat GABAA alpha1beta2gamma2S receptor expressed in Xenopus laevis oocytes assessed as potentiation of GABA-induced chloride ion current at holding potential -70 mV at 100 uM by two-microelectrode voltage clamp assay relative to GABA-treated control
Summary of the method: (§1)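 Stage V–VI Xenopus laevis oocytes were injected with 50 nL of rat α1, β2 and γ2S cRNA mixed 1:1:10 (about 300–3000 pg/nL per subunit), stored at 18 °C in ND96, and recorded on days 1–5. Two-electrode clamp was at −70 mV in pH 7.4 HEPES bath. Compound was applied by fast perfusion with GABA EC3–10, in 1% DMSO final. Enhancement = I(GABA+Comp)/IGABA − 1.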

Rattus norvegicus [2] = species on record: Rattus norvegicus; assay: Modulation of rat GABAA alpha1beta2gamma2S receptor expressed in Xenopus laevis oocytes assessed as potentiation of EC5 to 10 GABA-induced chloride ion current at holding potential -70 mV at 1 uM by two-microelectrode voltage clamp assay relative to GABA-treated control
Summary of the method: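 Stage V–VI oocytes injected with rat α1, β2 and γ2S cRNAs (1:1:10), kept at 18 °C in ND96 and recorded 1–5 days later at −70 mV. Bath: 90 mM NaCl, 1 mM KCl, 1 mM MgCl2, 1 mM CaCl2, 5 mM HEPES, pH 7.4. Compound from 100 mM DMSO stock co-applied with GABA EC3–10 by fast perfusion, final DMSO 1%. Enhancement = I(GABA+comp)/IGABA − 1.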

Rattus norvegicus [3] = species on record: Rattus norvegicus; assay: Agonist activity rat GABAA alpha1beta2gamma2S receptor expressed in Xenopus laevis oocytes assessed as potentiation of GABA-induced chloride ion current at holding potential -70 mV at <100 uM compound treated prior to GABA challenge by two-microelectrode voltage clamp assay
Rattus norvegicus [4] = species on record: Rattus norvegicus; assay: Allosteric modulation of rat GABAA alpha1beta2gamma2S receptor expressed in Xenopus laevis oocytes assessed as potentiation of EC3 to 10 GABA-induced chloride ion current at holding potential -70 mV at 1 to 300 uM by two-microelectrode voltage clamp assay relative to GABA-treated control; summary of the method: as §1
[5] = (§2) Allosteric modulation of rat GABAA alpha1beta2gamma2S receptor expressed in Xenopus laevis oocytes assessed as potentiation of EC3 to 10 GABA-induced chloride ion current at holding potential -70 mV by two-microelectrode voltage clamp assay; summary of the method: as §1
Rattus norvegicus [6] = species on record: Rattus norvegicus; assay: as §2; summary of the method: as §1
Rattus norvegicus [7] = species on record: Rattus norvegicus; assay: Allosteric modulation of rat GABAA alpha1beta2gamma2S receptor expressed in Xenopus laevis oocytes assessed as potentiation of EC3 to 10 GABA-induced chloride ion current at holding potential -70 mV at 500 uM by two-microelectrode voltage clamp assay relative to GABA-treated control; summary of the method: as §1

COc1ccc(/C=C/c2ccc(OC)cc2)cc1
Activity (Rattus norvegicus [1]): -24.8%

COc1ccc(CCc2ccc(OC)cc2)cc1
Activity (Rattus norvegicus [1]): -20.9%

Oc1cc(O)cc(CCc2ccc(O)c(O)c2)c1
Activity (Rattus norvegicus [1]): 86.3%

C(=C/c1ccccc1)/c1ccccc1
Activity (Rattus norvegicus [1]): 12.6%

CN1C(=O)CN=C(c2ccccc2)c2cc(Cl)ccc21
Activity (Rattus norvegicus [2]): 231%

COc1cc(/C=C/c2ccc(OC)c(OC)c2)cc(OC)c1
Activity (Rattus norvegicus [1]): 101%

c1ccc(CC(c2ccccc2)c2ccccc2)cc1
Activity (Rattus norvegicus [1]): 51.6%

Oc1ccc(/C=C/c2cc(O)cc(O)c2)cc1
Activity (Rattus norvegicus [1]): 122%

Oc1cc(O)cc(/C=C/c2ccc(O)cc2O)c1
Activity (Rattus norvegicus [1]): -19.7%

COc1cc(/C=C/c2ccc(O)cc2)cc(OC)c1
Activity (Rattus norvegicus [1]): 212%

COc1cc(CCc2ccc(OC)c(OC)c2)cc(OC)c1
Activity (Rattus norvegicus [3]): inactive
Imax (Rattus norvegicus [4]): 871%
EC50 [5]: 20.2 µM
Activity (Rattus norvegicus [6]): Dose-dependent effect
Activity (Rattus norvegicus [1]): 544%

Br[C@H](c1ccccc1)[C@@H](Br)c1ccccc1
Activity (Rattus norvegicus [1]): -12.9%

C(=C\c1ccccc1)/c1ccccc1
Activity (Rattus norvegicus [1]): -11.3%

Oc1cc(O)cc(/C=C/c2ccc(O)c(O)c2)c1
Activity (Rattus norvegicus [1]): -35.4%

Oc1ccc(CCc2cc(O)cc(O)c2)cc1
Activity (Rattus norvegicus [1]): 162%

c1ccc(CCc2ccccc2)cc1
Activity (Rattus norvegicus [1]): 8.3%

COc1ccc(CCc2ccccc2F)cc1
Activity (Rattus norvegicus [1]): -16.8%

CC(=O)Oc1ccc(/C=C/c2cc(OC(C)=O)cc(OC(C)=O)c2)cc1
Activity (Rattus norvegicus [1]): 123%

COc1cc(O)cc(/C=C\c2cccc(O)c2)c1
Activity (Rattus norvegicus [3]): inactive
Imax (Rattus norvegicus [7]): 787%
EC50 [5]: 176 µM
Activity (Rattus norvegicus [6]): Dose-dependent effect
Activity (Rattus norvegicus [1]): 192%

C(=C(c1ccccc1)c1ccccc1)c1ccccc1
Activity (Rattus norvegicus [1]): -7.3%

COc1ccc(/C=C/c2ccccc2F)cc1
Activity (Rattus norvegicus [1]): -22.9%

Oc1cc(O)cc(CCc2ccc(O)cc2O)c1
Activity (Rattus norvegicus [1]): 44.1%

CC(=O)Oc1ccc(CCc2cc(OC(C)=O)cc(OC(C)=O)c2)cc1
Activity (Rattus norvegicus [1]): 228%
